Entries after “also recorded” stand apart in the source; their conditions may differ.
How the values were obtained:
[1] = molecular target: T1, Crcen (Chlamydomonas reinhardtii centrin) (Chlamydomonas reinhardtii, UniProt P05434); assay: X-ray crystal structure of Crcen-MLT complex; assay type: binding; settings: PDB 3QRX, 2.30 Å, 4 Ca^2+ ions, Crcen-MLT 1:1.5 molar ratio
[2] = molecular target: T1, Crcen (Chlamydomonas reinhardtii centrin); assay: Isothermal titration calorimetry of Crcen-MLT interaction; assay type: binding; settings: ITC, pH 7.4, 25 °C
Summary of the method: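 Unlabeled recombinant centrin was expressed in E. coli, purified, and quantified by ε280 = 1,490 M⁻¹ cm⁻¹. The acetylated, amidated test peptide was dialysed against 0.1 N HCl to remove TFA, then against buffer. 120 μM peptide was injected sequentially into 10 μM centrin in 50 mM Hepes, 150 mM NaCl, 4 mM CaCl₂, 4 mM MgCl₂, pH 7.4, 25 °C. Data were fitted to a one-site binding model.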

CaM (calmodulin) = settings: cited from earlier work
tumor = settings: ref [23],[24]; cited from earlier work
calmodulin (CaM) = settings: literature statement; cited from earlier work
human centrin 2 (Hscen2) = settings: 30 °C, pH 6.5; compared to Crcen-MLT and CaM-MLT; ref [16]; cited from earlier work
human centrin 3 = settings: compared to Hscen2-MLT (Kd 62.5 nM); ref [16],[25]; cited from earlier work
[3] = FT-IR / 2D IR correlation spectroscopy, thermal dependence; assay type: physicochemical; settings: ^13C-Crcen-MLT complex
[4] = holo-Crcen; ref [11]; cited from earlier work
[5] = ref [12]; cited from earlier work
[6] = molecular target: Chlamydomonas reinhardtii centrin (Chlamydomonas reinhardtii) (UniProt P05434); assay: ITC
Chain of Chlamydomonas reinhardtii centrin (Chlamydomonas reinhardtii) (P05434 whole entry): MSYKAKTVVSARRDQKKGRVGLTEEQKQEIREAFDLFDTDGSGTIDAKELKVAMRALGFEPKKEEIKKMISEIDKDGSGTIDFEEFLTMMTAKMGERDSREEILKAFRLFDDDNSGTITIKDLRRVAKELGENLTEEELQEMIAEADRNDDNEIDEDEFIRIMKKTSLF

[7] = molecular target: melittin (Apis mellifera) (UniProt P01501); settings: cited from earlier work
Chain of melittin (Apis mellifera) (P01501 44-70): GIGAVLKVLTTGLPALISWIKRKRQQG

T1 sequence (P05434 2-169): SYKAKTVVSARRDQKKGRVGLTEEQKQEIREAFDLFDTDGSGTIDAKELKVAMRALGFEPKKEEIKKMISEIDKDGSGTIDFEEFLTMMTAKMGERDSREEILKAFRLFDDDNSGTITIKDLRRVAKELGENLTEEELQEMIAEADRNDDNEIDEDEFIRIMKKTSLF
Chain of Melittin (Ac-…-NH2) (peptide) (P01501 44-69): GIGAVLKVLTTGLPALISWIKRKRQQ
Chain of human centrin 2 (P41208 2-172): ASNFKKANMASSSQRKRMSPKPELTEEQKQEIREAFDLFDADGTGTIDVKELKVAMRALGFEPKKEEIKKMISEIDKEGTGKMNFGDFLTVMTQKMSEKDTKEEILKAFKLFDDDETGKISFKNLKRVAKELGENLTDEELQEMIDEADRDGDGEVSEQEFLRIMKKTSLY

CC[C@H](C)[C@H](NC(=O)CNC(C)=O)C(=O)NCC(=O)N[C@@H](C)C(=O)N[C@H](C(=O)N[C@@H](CC(C)C)C(=O)N[C@@H](CCCCN)C(=O)N[C@H](C(=O)N[C@@H](CC(C)C)C(=O)N[C@H](C(=O)N[C@H](C(=O)NCC(=O)N[C@@H](CC(C)C)C(=O)N1CCC[C@H]1C(=O)N[C@@H](C)C(=O)N[C@@H](CC(C)C)C(=O)N[C@H](C(=O)N[C@@H](CO)C(=O)N[C@@H](Cc1c[nH]c2ccccc12)C(=O)N[C@H](C(=O)N[C@@H](CCCCN)C(=O)N[C@@H](CCCNC(=N)N)C(=O)N[C@@H](CCCCN)C(=O)N[C@@H](CCCNC(=N)N)C(=O)N[C@@H](CCC(N)=O)C(=O)N[C@@H](CCC(N)=O)C(N)=O)[C@@H](C)CC)[C@@H](C)CC)[C@@H](C)O)[C@@H](C)O)C(C)C)C(C)C [MLT]
binding site in crystal structure [1]: interacts with the C-terminal domain of Crcen; also recorded: limits its interaction to the C-terminal domain of centrin
thermodynamic driving force of complex formation [2]: driven by entropy; also recorded: driven entropically
ΔG [2]: -11.1 kcal/mol
ΔS [2]: 28.0 cal/mol∙K
n (binding stoichiometry) ([2]; one-site binding model): 1.38 ± 0.01
ΔHb ([2]; exothermic): -2.73 ± 0.07 kcal/mol
thermodynamic driving force of complex formation, CaM (CaM (calmodulin); BtCaM, 25 °C, pH 7.0, ref [14]): driven by entropy
dissociation constant (Kd), holo-CaM (CaM (calmodulin); holo-CaM-MLT, 1:1 molar ratio, ref [14],[15],[17]): low nanomolar range
Kd (CaM (calmodulin); read-out: Kd, apo-CaM, ref [17],[18]): ~10 µM
cytotoxicity (tumor): cytotoxicity
effect on tumor growth (tumor): inhibitory effect on tumor growth
inhibition of calmodulin (CaM) activity (calmodulin (CaM)): potent inhibitor
enthalpy change, Hscen2-MLT (human centrin 2 (Hscen2)): much more favorable for binding
affinity, human centrin 3-MLT, fold higher than Hscen2-MLT (human centrin 3): 2–3 fold
conformational change of MLT in the complex [3]: increased helicity

Crcen: Chlamydomonas reinhardtii centrin (Swiss Protein Database accession number P05434), EF-hand calcium binding protein
Tm (transition temperature) [4]: 112.1 °C
shift of amide I’ peak maximum with temperature, unlabeled Crcen [5]: 2.5 cm⁻¹

Melittin (Ac-…-NH2) (peptide)
Kd [6]: 7.41 nM
dH [6]: -2.73 kcal/mol
stoichiometry N [6]: 1.38

human centrin 2 (from UniProt P41208)
Kd [7]: 62.5 nM

Reference: publication PMC3204214 (Proteins, 2011)
